Tests used:
[1] = biological target: Mu-type opioid receptor (Homo sapiens) (UniProt P35372); test: Displacement of [3H]-DAMGO from human MOR stably expressed in HEK cell membranes at 10 uM after 90 mins by microbeta scintillation counting method relative to control
Method in brief: (§1)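 Primary screen at 10 μM compound, expressed as % receptor inhibition, from at least three experiments.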

[2] = biological target: Delta-type opioid receptor (Homo sapiens) (UniProt P41143); test: Displacement of [3H]-DADLE from human DOR stably expressed in HEK cell membranes at 10 uM after 90 mins by microbeta scintillation counting method relative to control; method in brief: as §1
Sequence of Delta-type opioid receptor (Homo sapiens) (P41143 whole entry): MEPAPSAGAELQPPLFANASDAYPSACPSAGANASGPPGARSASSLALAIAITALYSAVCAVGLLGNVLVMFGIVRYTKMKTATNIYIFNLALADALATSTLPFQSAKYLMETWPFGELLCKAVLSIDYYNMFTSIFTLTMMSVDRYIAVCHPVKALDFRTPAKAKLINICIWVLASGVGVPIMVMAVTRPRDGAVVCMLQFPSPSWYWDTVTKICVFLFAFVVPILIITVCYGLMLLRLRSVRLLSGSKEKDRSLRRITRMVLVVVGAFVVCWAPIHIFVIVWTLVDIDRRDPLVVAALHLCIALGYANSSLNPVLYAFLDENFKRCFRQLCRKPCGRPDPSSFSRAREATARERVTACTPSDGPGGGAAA

D(3) dopamine receptor [3] = biological target: T1, D(3) dopamine receptor (Homo sapiens, UniProt P35462); test: Agonist activity at recombinant human D3 receptor expressed in CHOK1 cells assessed as induction of beta arrestin2 recruitment measured after 30 mins by coelenterazine-based beta-galactosidase reporter gene assay; type: cell-based
T1 sequence (P35462 whole entry): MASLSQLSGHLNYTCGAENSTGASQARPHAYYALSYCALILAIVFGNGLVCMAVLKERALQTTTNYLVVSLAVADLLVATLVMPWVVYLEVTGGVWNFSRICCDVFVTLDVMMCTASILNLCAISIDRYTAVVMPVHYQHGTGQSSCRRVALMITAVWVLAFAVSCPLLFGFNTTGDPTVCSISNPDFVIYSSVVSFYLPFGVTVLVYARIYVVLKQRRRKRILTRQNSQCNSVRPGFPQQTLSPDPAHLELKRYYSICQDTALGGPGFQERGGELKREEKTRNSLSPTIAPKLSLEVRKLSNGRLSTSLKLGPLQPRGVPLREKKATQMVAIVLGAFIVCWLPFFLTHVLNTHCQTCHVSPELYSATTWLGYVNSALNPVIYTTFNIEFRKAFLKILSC

D(3) dopamine receptor [4] = biological target: T1, D(3) dopamine receptor; test: Antagonist activity at recombinant human D3 receptor expressed in CHOK1 cells assessed as inhibition of dopamine-induced beta arrestin2 recruitment preincubated for 30 mins followed by dopamine addition and measured after 90 mins by coelenterazine-based beta-galactosidase reporter gene assay; type: cell-based
D2 dopamine receptor [5] = biological target: T2, D2 dopamine receptor (Homo sapiens, UniProt P14416); test: Agonist activity at recombinant human D2 receptor expressed in CHOK1 cells assessed as induction of beta arrestin2 recruitment measured after 30 mins by coelenterazine-based beta-galactosidase reporter gene assay; type: ADME, cell-based
T2 sequence (P14416 whole entry): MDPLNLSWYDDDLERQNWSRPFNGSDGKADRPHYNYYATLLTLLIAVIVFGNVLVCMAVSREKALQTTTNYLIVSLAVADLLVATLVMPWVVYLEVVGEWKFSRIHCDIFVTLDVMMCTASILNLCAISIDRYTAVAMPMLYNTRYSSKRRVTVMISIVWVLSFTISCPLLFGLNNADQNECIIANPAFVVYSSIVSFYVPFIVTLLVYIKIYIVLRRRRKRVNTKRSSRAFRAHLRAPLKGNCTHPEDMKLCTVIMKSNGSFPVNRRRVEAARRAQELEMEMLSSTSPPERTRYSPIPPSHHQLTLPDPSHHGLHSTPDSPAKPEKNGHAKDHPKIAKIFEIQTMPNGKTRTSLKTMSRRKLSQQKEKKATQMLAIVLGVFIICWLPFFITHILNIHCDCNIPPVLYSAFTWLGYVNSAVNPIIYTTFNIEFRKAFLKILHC

D2 dopamine receptor [6] = biological target: T2, D2 dopamine receptor; test: Antagonist activity at recombinant human D2 receptor expressed in CHOK1 cells assessed as inhibition of quinpirole-induced beta arrestin2 recruitment preincubated for 30 mins followed by quinpirole addition and measured after 90 mins by coelenterazine-based beta-galactosidase reporter gene assay; type: cell-based
D(1A) dopamine receptor = D(1A) dopamine receptor (Homo sapiens, UniProt P21728); test: Agonist activity at recombinant human D1 receptor expressed in CHOK1 cells assessed as induction of beta arrestin2 recruitment measured after 30 mins by coelenterazine-based beta-galactosidase reporter gene assay; type: cell-based
[7] = biological target: 5-hydroxytryptamine receptor 1A (Homo sapiens, UniProt P08908); test: Displacement of [3H]-Way100635 from recombinant human 5HT1A receptor transiently expressed in CHO cell membranes measured after 90 mins by microbeta scintillation counting method
Sequence of 5-hydroxytryptamine receptor 1A (P08908 whole entry): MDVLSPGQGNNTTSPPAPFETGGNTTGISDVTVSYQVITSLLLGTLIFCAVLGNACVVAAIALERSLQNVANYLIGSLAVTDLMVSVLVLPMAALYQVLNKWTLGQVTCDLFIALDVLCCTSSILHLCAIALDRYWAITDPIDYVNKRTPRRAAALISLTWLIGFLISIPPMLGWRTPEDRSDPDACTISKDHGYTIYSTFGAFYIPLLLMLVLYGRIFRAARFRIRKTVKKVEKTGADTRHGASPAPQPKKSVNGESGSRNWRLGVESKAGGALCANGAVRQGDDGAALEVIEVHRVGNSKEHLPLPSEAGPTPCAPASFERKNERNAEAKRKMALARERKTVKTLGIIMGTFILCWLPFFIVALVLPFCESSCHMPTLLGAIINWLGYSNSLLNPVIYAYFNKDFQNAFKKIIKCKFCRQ

[8] = biological target: 5-hydroxytryptamine receptor 1D (Homo sapiens) (UniProt P28221); test: Displacement of [3H]-5-CT from recombinant human 5HT1D receptor transiently expressed in HEKT cell membranes at 10 uM measured after 90 mins by microbeta scintillation counting method relative to control; method in brief: as §1
[9] = biological target: 5-hydroxytryptamine receptor 1E (Homo sapiens) (UniProt P28566); test: Displacement of [3H]-5-HT from recombinant human 5HT1E receptor stably expressed in HEK cell membranes at 10 uM measured after 90 mins by microbeta scintillation counting method relative to control; method in brief: as §1
[10] = biological target: 5-hydroxytryptamine receptor 2B (Homo sapiens, UniProt P41595); test: Displacement of [3H]-LSD from recombinant human 5HT2B receptor stably expressed in HEK cell membranes measured after 90 mins by microbeta scintillation counting method
[11] = biological target: 5-hydroxytryptamine receptor 3A (Homo sapiens) (UniProt P46098); test: Displacement of [3H]-GR65630 from recombinant human 5HT3 receptor transiently expressed in HEKT cell membranes at 10 uM measured after 90 mins by microbeta scintillation counting method relative to control; method in brief: as §1
Sequence of 5-hydroxytryptamine receptor 3A (Homo sapiens) (P46098 whole entry): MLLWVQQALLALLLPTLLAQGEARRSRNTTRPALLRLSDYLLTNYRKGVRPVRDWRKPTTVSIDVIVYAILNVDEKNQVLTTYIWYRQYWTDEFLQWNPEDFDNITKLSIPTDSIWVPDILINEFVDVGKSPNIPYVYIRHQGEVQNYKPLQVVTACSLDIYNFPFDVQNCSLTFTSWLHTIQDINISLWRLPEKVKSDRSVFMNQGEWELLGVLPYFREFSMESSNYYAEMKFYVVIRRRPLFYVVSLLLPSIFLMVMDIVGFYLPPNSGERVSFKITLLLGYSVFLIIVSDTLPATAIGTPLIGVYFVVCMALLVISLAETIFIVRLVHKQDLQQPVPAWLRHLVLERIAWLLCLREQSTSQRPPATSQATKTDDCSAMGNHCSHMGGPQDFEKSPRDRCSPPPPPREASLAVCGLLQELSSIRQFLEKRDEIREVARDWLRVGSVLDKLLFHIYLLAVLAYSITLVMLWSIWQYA

[12] = biological target: 5-hydroxytryptamine receptor 6 (Homo sapiens) (UniProt P50406); test: Displacement of [3H]-LSD from recombinant human 5HT6 receptor stably expressed in HEK cell membranes at 10 uM measured after 90 mins by microbeta scintillation counting method relative to control; method in brief: as §1
[13] = biological target: Histamine H4 receptor (Homo sapiens) (UniProt Q9H3N8); test: Displacement of [3H]-histamine from human histamine H4 receptor stably expressed in HEKT cell membranes at 10 uM after 90 mins by microbeta scintillation counting method relative to control; method in brief: as §1
Sequence of Histamine H4 receptor (Homo sapiens) (Q9H3N8 whole entry): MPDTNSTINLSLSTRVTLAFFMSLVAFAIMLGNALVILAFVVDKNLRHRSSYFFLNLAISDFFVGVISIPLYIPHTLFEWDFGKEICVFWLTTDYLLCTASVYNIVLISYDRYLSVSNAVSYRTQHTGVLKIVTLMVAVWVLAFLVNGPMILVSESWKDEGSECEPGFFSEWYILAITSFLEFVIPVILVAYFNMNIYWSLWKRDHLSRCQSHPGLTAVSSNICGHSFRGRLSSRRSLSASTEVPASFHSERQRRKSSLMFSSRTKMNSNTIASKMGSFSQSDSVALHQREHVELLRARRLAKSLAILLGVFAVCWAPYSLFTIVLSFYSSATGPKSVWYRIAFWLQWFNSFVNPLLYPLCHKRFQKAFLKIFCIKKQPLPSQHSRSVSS

[14] = biological target: Kappa-type opioid receptor (Homo sapiens) (UniProt P41145); test: Displacement of [3H]-U69593 from KOR (unknown origin) at 10 uM after 90 mins by microbeta scintillation counting method relative to control; method in brief: as §1
[15] = biological target: Muscarinic acetylcholine receptor M1 (Homo sapiens) (UniProt P11229); test: Displacement of [3H]-QNB/[3H]-NMS from human muscarinic M1 receptor expressed in stable CHO cells at 10 uM after 90 mins by microbeta scintillation counting method relative to control; type: cell-based; method in brief: as §1
[16] = biological target: Muscarinic acetylcholine receptor M5 (Homo sapiens) (UniProt P08912); test: Displacement of [3H]-QNB/[3H]-NMS from human muscarinic M5 receptor expressed in stable CHO cells at 10 uM after 90 mins by microbeta scintillation counting method relative to control; type: cell-based; method in brief: as §1
[17] = biological target: Alpha-1A adrenergic receptor (Homo sapiens, UniProt P35348); test: Displacement of [3H]-prazosin from recombinant human alpha1A adrenergic receptor measured after 90 mins by microbeta scintillation counting method
Sequence of Alpha-1A adrenergic receptor (P35348 whole entry): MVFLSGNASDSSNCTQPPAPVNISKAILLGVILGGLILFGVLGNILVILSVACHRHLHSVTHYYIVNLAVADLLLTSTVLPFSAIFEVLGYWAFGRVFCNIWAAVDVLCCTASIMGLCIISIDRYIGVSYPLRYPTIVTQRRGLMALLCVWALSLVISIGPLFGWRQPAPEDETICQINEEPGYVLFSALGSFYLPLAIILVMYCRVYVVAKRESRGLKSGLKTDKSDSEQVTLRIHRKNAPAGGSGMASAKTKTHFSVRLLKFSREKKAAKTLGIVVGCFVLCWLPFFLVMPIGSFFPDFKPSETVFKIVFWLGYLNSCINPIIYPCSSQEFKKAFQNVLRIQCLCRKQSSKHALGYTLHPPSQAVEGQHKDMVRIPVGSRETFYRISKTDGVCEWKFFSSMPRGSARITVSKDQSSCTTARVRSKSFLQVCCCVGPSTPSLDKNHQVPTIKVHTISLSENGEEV

[18] = biological target: Alpha-1B adrenergic receptor (Homo sapiens, UniProt P35368); test: Displacement of [3H]-prazosin from recombinant human alpha1B adrenergic receptor transiently expressed in HEKT cells measured after 90 mins by microbeta scintillation counting method; type: cell-based
Sequence of Alpha-1B adrenergic receptor (P35368 whole entry): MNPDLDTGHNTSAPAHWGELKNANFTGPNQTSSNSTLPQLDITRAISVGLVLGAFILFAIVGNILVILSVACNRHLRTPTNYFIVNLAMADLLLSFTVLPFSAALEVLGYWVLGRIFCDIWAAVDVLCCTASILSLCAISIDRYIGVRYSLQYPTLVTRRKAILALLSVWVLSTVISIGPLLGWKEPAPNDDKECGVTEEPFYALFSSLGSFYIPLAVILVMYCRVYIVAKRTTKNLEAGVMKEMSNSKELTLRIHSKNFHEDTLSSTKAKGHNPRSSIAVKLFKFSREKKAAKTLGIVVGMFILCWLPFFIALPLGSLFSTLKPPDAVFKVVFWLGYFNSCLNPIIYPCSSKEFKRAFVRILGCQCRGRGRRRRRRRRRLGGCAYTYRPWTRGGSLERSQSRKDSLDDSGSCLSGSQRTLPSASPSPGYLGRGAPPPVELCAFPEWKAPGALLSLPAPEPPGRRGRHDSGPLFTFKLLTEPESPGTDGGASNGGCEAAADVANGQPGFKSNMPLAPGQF

[19] = biological target: Alpha-2C adrenergic receptor (Homo sapiens, UniProt P18825); test: Displacement of [3H]-rauwolscine from recombinant human alpha2C adrenergic receptor stably expressed in MDCK cells measured after 90 mins by microbeta scintillation counting method; type: cell-based
[20] = biological target: Nicotinic acetylcholine receptor alpha2/beta4 (Homo sapiens) (UniProt P02708+P30926); test: Displacement of [3H]-epibatidine from recombinant human alpha2beta4 nACHR stably expressed in HEK cells at 10 uM measured after 90 mins by microbeta scintillation counting method relative to control; type: cell-based; method in brief: as §1
[21] = biological target: Neuronal acetylcholine receptor; alpha3/beta2 (Homo sapiens) (UniProt P17787+P32297); test: Displacement of [3H]-epibatidine from recombinant human alpha3beta2 nACHR stably expressed in HEK cells at 10 uM measured after 90 mins by microbeta scintillation counting method relative to control; type: cell-based; method in brief: as §1
[22] = biological target: Neuronal acetylcholine receptor; alpha4/beta2 (Homo sapiens) (UniProt P17787+P43681); test: Displacement of [3H]-epibatidine from recombinant human alpha4beta2 nACHR stably expressed in HEK cells at 10 uM measured after 90 mins by microbeta scintillation counting method relative to control; type: cell-based; method in brief: as §1
[23] = biological target: Beta-1 adrenergic receptor (Homo sapiens) (UniProt P08588); test: Displacement of [125I]-pindolol from recombinant human beta1 adrenergic stably expressed in CHO Flp-In cells at 10 uM measured after 90 mins by microbeta scintillation counting method relative to control; type: cell-based; method in brief: as §1
Sequence of Beta-1 adrenergic receptor (Homo sapiens) (P08588 whole entry, looked up): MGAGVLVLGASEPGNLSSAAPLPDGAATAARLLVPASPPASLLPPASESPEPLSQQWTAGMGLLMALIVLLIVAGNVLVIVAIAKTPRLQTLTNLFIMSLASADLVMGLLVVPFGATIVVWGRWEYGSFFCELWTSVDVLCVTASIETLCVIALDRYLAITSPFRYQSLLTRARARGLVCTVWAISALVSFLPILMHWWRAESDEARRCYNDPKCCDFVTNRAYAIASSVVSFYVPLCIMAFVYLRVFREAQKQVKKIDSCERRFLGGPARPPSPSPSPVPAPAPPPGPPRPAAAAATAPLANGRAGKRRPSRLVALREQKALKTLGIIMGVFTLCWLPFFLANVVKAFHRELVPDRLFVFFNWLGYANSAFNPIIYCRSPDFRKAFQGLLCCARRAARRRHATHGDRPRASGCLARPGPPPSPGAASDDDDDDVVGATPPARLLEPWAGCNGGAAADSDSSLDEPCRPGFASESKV

[24] = biological target: Beta-2 adrenergic receptor (Homo sapiens) (UniProt P07550); test: Displacement of [3H]-CGP12177 from recombinant human beta2 adrenergic stably expressed in HEK Flp-In cells at 10 uM measured after 90 mins by microbeta scintillation counting method relative to control; type: cell-based; method in brief: as §1
Sequence of Beta-2 adrenergic receptor (Homo sapiens) (P07550 whole entry, looked up): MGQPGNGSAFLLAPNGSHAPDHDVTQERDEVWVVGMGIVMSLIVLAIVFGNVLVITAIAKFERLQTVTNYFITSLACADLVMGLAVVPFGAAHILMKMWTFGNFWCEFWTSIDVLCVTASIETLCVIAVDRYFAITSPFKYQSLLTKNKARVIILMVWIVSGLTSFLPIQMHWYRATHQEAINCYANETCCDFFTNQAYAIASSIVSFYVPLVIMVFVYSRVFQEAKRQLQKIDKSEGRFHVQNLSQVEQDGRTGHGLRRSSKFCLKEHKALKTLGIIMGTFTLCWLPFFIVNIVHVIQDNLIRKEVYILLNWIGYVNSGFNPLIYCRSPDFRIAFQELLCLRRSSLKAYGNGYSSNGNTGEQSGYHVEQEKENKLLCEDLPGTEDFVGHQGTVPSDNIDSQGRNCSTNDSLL

[25] = biological target: Beta-3 adrenergic receptor (Homo sapiens) (UniProt P13945); test: Displacement of [3H]-CGP12177 from recombinant human beta3 adrenergic stably expressed in HEK Flp-In cells at 10 uM measured after 90 mins by microbeta scintillation counting method relative to control; type: cell-based; method in brief: as §1
Sequence of Beta-3 adrenergic receptor (Homo sapiens) (P13945 whole entry, looked up): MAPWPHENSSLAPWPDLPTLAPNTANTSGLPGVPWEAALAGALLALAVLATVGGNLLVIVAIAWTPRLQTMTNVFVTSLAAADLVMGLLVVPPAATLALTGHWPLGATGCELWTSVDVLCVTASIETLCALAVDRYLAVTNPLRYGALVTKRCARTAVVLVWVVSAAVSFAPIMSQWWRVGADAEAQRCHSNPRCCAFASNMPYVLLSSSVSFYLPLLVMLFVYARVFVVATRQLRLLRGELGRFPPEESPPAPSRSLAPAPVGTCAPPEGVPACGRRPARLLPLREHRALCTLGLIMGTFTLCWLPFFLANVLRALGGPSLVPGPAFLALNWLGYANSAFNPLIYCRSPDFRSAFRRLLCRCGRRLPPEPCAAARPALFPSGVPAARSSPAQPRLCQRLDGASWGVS

[26] = biological target: Sodium-dependent dopamine transporter (Homo sapiens) (UniProt Q01959); test: Displacement of [3H]-Win35428 from recombinant human DAT stably expressed in HEK cells at 10 uM measured after 90 mins by microbeta scintillation counting method relative to control; type: cell-based; method in brief: as §1

Compound: COc1ccccc1N1CCC2(CCN(CCCSc3nnc(-c4ccccc4)n3C)CC2)CC1
- inhibition [1]: < 50%
- inhibition [2]: < 50%
- EC50 (D(3) dopamine receptor [3]): Not Active
- IC50 (D(3) dopamine receptor [4]): 0.0414 µM
- EC50 (D2 dopamine receptor [5]): Not Active
- IC50 (D2 dopamine receptor [6]): 1.62 µM
- EC50 (D(1A) dopamine receptor): Not Active
- Ki [7]: 1.3 µM
- inhibition [8]: < 50%
- inhibition [9]: < 50%
- Ki [10]: 2.14 µM
- inhibition [11]: < 50%
- inhibition [12]: < 50%
- inhibition [13]: < 50%
- inhibition [14]: < 50%
- inhibition [15]: 54%
- inhibition [16]: < 50%
- Ki [17]: 2.18 µM
- Ki [18]: 2.17 µM
- Ki [19]: 1.56 µM
- inhibition [20]: < 50%
- inhibition [21]: < 50%
- inhibition [22]: < 50%
- inhibition [23]: < 50%
- inhibition [24]: < 50%
- inhibition [25]: < 50%
- inhibition [26]: < 50%

Compound: COc1ccccc1N1CCN(CCCSc2nnc(-c3ccccc3)n2C)CC1
- inhibition [1]: < 50%
- inhibition [2]: < 50%
- EC50 (D(3) dopamine receptor [3]; read-out: EC50): 0.167 µM
- IC50 (D(3) dopamine receptor [4]): 0.0087 µM
- EC50 (D2 dopamine receptor [5]; read-out: EC50): 0.254 µM
- IC50 (D2 dopamine receptor [6]): 0.328 µM
- EC50 (D(1A) dopamine receptor): Not Active
- Ki [7]: 0.0009 µM
- inhibition [8]: > 50%
- inhibition [9]: < 50%
- Ki [10]: 0.042 µM
- inhibition [11]: < 50%
- inhibition [12]: < 50%
- inhibition [13]: < 50%
- inhibition [14]: < 50%
- inhibition [15]: < 50%
- inhibition [16]: < 50%
- Ki [17]: 0.049 µM
- Ki [18]: 0.094 µM
- Ki [19]: 0.433 µM
- inhibition [20]: < 50%
- inhibition [21]: < 50%
- inhibition [22]: < 50%
- inhibition [23]: < 50%
- inhibition [24]: 60%
- inhibition [25]: < 50%
- inhibition [26]: < 50%
